For data set [1], the target named is Hypoxia-inducible factor 1-alpha (Homo sapiens) (UniProt Q16665). Description: Inhibition of HIF1alpha protein level in human Hep3B cells after 12 hrs in hypoxic condition by Western blot analysis. Type of data set: cell-based. Summed up:
(§1)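 HCT116, A549, Hep3B and HeLa cells incubated 12 h under normoxia or hypoxia with or without indicated compound concentrations; nuclear extracts probed for HIF-1α by Western blot, blot reprobed for topoisomerase-I as loading control.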

For data set [2] the target is unchanged. Description: Inhibition of HIF1alpha transcriptional activity in human Hep3B cells after 24 hrs in hypoxic condition by HRE-dual luciferase reporter gene assay. Type of data set: cell-based. Summed up: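 Hep3B cells transiently co-transfected with pGL3-HRE-luciferase and pRL-CMV, after 24 h incubated under hypoxia with or without compound; luciferase activity measured after 24 h, ursolic acid as positive control; mean ± SD of three independent experiments.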

In data set [3] the test system is Hep 3B2. The data set can be described thus: Cytotoxicity against human Hep3B cells assessed as reduction in cell viability after 24 hrs in normoxic condition by MTT assay. Type of data set: cell-based. Summed up:
(§2)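 Hep3B viability by MTT assay after 24 h compound treatment under normoxia; table values are means, n=3.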

Data set [4] deals with Hypoxia-inducible factor 1-alpha (Homo sapiens) (UniProt Q16665). The data set can be described thus: Inhibition of HIF1alpha protein level in human HCT116 cells after 12 hrs in hypoxic condition by Western blot analysis. Type of data set: cell-based. Put shortly: as §1
Sequence of Hypoxia-inducible factor 1-alpha (Homo sapiens) (Q16665 whole entry, looked up): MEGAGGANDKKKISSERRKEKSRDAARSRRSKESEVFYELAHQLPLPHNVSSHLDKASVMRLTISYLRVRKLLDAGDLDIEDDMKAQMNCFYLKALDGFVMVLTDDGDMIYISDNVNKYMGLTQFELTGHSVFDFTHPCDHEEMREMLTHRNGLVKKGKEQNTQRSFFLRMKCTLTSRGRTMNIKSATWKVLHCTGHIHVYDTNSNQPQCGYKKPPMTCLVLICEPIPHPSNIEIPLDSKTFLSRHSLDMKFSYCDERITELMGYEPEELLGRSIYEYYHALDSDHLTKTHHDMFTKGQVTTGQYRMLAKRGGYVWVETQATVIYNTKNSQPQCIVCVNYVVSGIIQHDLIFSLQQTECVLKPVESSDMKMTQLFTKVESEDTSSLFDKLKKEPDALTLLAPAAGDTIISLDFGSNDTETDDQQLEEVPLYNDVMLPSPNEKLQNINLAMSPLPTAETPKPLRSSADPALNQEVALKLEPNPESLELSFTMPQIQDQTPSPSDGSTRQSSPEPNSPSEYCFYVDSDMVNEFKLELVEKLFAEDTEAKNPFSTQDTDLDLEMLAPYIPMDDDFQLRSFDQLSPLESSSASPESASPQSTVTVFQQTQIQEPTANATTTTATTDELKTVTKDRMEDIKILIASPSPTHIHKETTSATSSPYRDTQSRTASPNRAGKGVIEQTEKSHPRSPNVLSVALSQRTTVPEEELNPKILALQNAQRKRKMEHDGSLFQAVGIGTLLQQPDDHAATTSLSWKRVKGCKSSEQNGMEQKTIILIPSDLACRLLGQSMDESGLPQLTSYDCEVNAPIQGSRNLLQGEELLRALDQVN
Data set [5] has the same target. The data set can be described thus: Inhibition of HIF1alpha protein level in human A549 cells after 12 hrs in hypoxic condition by Western blot analysis. The data set is classed as cell-based. Summed up: as §1
Data set [6] shares this target. The data set can be described thus: Inhibition of HIF1alpha protein level in human HeLa cells after 12 hrs in hypoxic condition by Western blot analysis. Type of data set: cell-based. Summed up:
as §1

For data set [7] the target is unchanged. Description: Inhibition of HIF1alpha protein level in human Hep3B cells at 10 uM after 12 hrs in hypoxic condition by DAPI-staining based confocal laser scanning microscopic analysis. The data set is classed as cell-based. Summed up:
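Hep3B cells given 10 μM compound for 12 h under hypoxia, fixed, stained with anti-HIF-1α (1:100) and Alexa Fluor 488 goat anti-mouse IgG, nuclei counterstained with DAPI; imaged by fluorescence microscopy with 40× objective.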

Data set [8] has the same target. The data set can be described thus: Inhibition of HIF1alpha in human Hep3B cells at 10 uM preincubated with 26S proteosome inhibitor MG132 followed by compound addition and measured after 12 hrs in hypoxic condition by Western blot analysis. The data set is classed as cell-based. Summed up:
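Proteasome inhibitor MG-132 (10 μM) added to Hep3B cells 30 min before compound (10 μM), then hypoxia for 12 h; nuclear HIF-1α detected by Western blot.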

In data set [9] the target is T1, 26S proteasome (Homo sapiens) (UniProt Q99460+P49721+P20618+P28074+P28062+P28065+P28072+O00487+P25786+P25787+P25788+P25789+P28066+P60900+O14818+Q8TAA3+P40306+A5LHX3+P49720+P28070+Q99436+Q16186+P35998+P62191+P43686+P62333+P17980+P62195+Q13200+O43242+O00232+O00231+Q15008+P51665+Q9UNM6+P55036+P48556+P60896). The data set can be described thus: Inhibition of 26S proteosome in human Hep3B cells grown under in hypoxic condition for 4 hrs assessed as downregulation of HIF1alpha level at 10 uM added together with cycloheximide and measured after up 45 mins post dose by Western blot analysis. The data set is classed as cell-based. Summed up:
(§3)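 Hep3B cells kept under normoxia or hypoxia for 4 h, then cycloheximide (10 μM) and compound (10 μM) added to the medium; HIF-1α level detected by Western blot at 0, 15, 30 or 45 min after cycloheximide.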

Data set [10] addresses T1, 26S proteasome (Homo sapiens). Description: Inhibition of 26S proteosome in human Hep3B cells grown under in normoxic condition for 4 hrs assessed as downregulation of HIF1alpha level at 10 uM added together with cycloheximide and measured after up 45 mins post dose by Western blot analysis. Type of data set: cell-based. Put shortly:
as §3

For data set [11], the system named is Hep 3B2. The data set can be described thus: Downregulation of HIF1alpha mRNA expression in human Hep3B cells up to 10 uM after 12 hrs in hypoxic condition by RT-PCR analysis. Type of data set: functional, cell-based. Put shortly: (§4)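 Hep3B cells held under normoxia or hypoxia for 12 h with or without indicated compound concentrations; RNA isolated, reverse-transcribed and analysed by RT-PCR for HIF-1α and VEGF, GAPDH as loading control; mean ± SD of three independent experiments.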

Data set [12] has as its system Hep 3B2. The data set can be described thus: Downregulation of HIF1alpha mRNA expression in human Hep3B cells up to 10 uM after 12 hrs in normoxic condition by RT-PCR analysis. Type of data set: functional, cell-based. Summed up:
as §4

Data set [13] has as its target Hypoxia-inducible factor 1-alpha (Homo sapiens) (UniProt Q16665). Description: Inhibition of HIFalpha in human Hep3B cells assessed as downregulation of VEGF mRNA expression up to 10 uM after 12 hrs in hypoxic condition by RT-PCR analysis. The data set is classed as cell-based. Summed up: as §4
Data set [14] has the same target. Description: Inhibition of HIF1alpha protein level in human Hep3B cells after 12 hrs in normoxic condition by Western blot analysis. Type of data set: cell-based. Summed up:
as §1

Data set [15] has the same target. Description: Inhibition of HIF1alpha protein level in human HCT116 cells after 12 hrs in normoxic condition by Western blot analysis. Type of data set: cell-based. Summed up: as §1
For data set [16] the target is unchanged. The data set can be described thus: Inhibition of HIF1alpha protein level in human A549 cells after 12 hrs in normoxic condition by Western blot analysis. The data set is classed as cell-based. Put shortly:
as §1

The target is the same in data set [17]. Description: Inhibition of HIF1alpha protein level in human HeLa cells after 12 hrs in normoxic condition by Western blot analysis. Type of data set: cell-based. Summed up:
as §1

The test system of data set [18] is Hep 3B2. Description: Effect on TOP1 protein level in human Hep3B cells after 12 hrs in hypoxic condition by Western blot analysis. Type of data set: functional, cell-based. Summed up:
as §1

For data set [19], the system named is Hep 3B2. Description: Cytotoxicity against human Hep3B cells assessed as reduction in cell viability up to 30 uM after 24 hrs in normoxic condition by MTT assay. Type of data set: cell-based. Particulars: hep 3b2, 24 h. Put shortly:
as §2

Data set [20] concerns Hep 3B2. Description: Antiproliferative activity against human Hep3B cells assessed as reduction in EdU incorporation at 10 uM after 12 hrs in hypoxic condition by DAPI staining based inverted fluorescence microscopic method. Type of data set: functional, cell-based. Put shortly: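 Hep3B cells incubated 12 h with or without compound at 10 μM; EdU-labelled replicating cells examined by fluorescence microscopy, DNA counterstained with DAPI; percentage of EdU-positive cells compared with vehicle-treated cells.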

The test system of data set [21] is Hep 3B2. The data set can be described thus: Anticlonogenic activity against human Hep3B cells after 10 days by crystal violet staining based assay. The data set is classed as functional, cell-based. Summed up:
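Hep3B cells exposed to compound at 0, 1, 3 and 10 μM for 12 h, then medium replaced with fresh medium and cells grown 10 d; colony formation imaged.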

In data set [22] the test system is HCT-116. Description: Effect on TOP1 protein level in human HCT116 cells after 12 hrs in hypoxic condition by Western blot analysis. Type of data set: functional, cell-based. Put shortly:
as §1

Data set [23] deals with A549. The data set can be described thus: Effect on TOP1 protein level in human A549 cells after 12 hrs in hypoxic condition by Western blot analysis. Type of data set: functional, cell-based. Put shortly:
as §1

Data set [24] relates to HeLa. Description: Effect on TOP1 protein level in human HeLa cells after 12 hrs in hypoxic condition by Western blot analysis. The data set is classed as functional, cell-based. Put shortly: as §1

Our source for the inhibition, IC50 and Activity values is ChEMBL document CHEMBL4368925, “Design, synthesis, and screening of novel ursolic acid derivatives as potential anti-cancer agents that target the HIF-1α pathway” (Bioorg Med Chem Lett, 2019).

Structures are written as SMILES. Active and inactive are the calls of the source. No cut-off for these calls is given here.

With `C[C@H]1[C@H](C)CC[C@]2(C(=O)O)CC[C@]3(C)C(=CC[C@@H]4[C@@]5(C)CC(=C\c6ccc(Cl)cc6)/C(=N\NC(=N)N)C(C)(C)[C@@H]5CC[C@]43C)[C@H]12`, the inhibition entry in data set [1], in [2], in [4], in data set [5] and in [6] was “Dose-dependent effect” in each case. In addition, in [3], the IC50 is over 100 µM. The inhibition entry in data set [7], in data set [8] and in data set [13] was “Active” throughout. The inhibition entry in data set [9], in data set [10], in data set [14], in data set [15], in [16] and in data set [17] was “inactive” each time. Further, the result in data set [11], in data set [12], in data set [18], in data set [22], in [23] and in [24] was inactive. In addition, the Activity result in [19] was “Non-Toxic”; in data set [21], “Dose-dependent effect”. In addition, the result in data set [20] was Active.
Take `C[C@H]1[C@H](C)CC[C@]2(C(=O)OCc3c(Cl)cccc3Cl)CC[C@]3(C)C(=CC[C@@H]4[C@@]5(C)CC/C(=N\NC(=N)N)C(C)(C)[C@@H]5CC[C@]43C)[C@H]12`: in [3], the IC50 is 22.3 µM.
In the case of `C[C@H]1[C@H](C)CC[C@]2(C(=O)O)CC[C@]3(C)C(=CC[C@@H]4[C@@]5(C)CC/C(=N\NC(=N)N)C(C)(C)[C@@H]5CC[C@]43C)[C@H]12`, the IC50 in data set [3] was over 100 µM.
For the molecule `C[C@H]1[C@H](C)CC[C@]2(C(=O)O)CC[C@]3(C)C(=CC[C@@H]4[C@@]5(C)CC(=C\c6ccccc6)/C(=N\NC(=N)N)C(C)(C)[C@@H]5CC[C@]43C)[C@H]12`, the IC50 in data set [3] is over 100 µM.
Consider `C[C@H]1[C@H](C)CC[C@]2(C(=O)O)CC[C@]3(C)C(=CC[C@@H]4[C@@]5(C)CC[C@H](O)C(C)(C)[C@@H]5CC[C@]43C)[C@H]12` [URSOLIC ACID], for which the IC50 in data set [3] came out at 23.8 µM.
For the molecule `C[C@H]1[C@H](C)CC[C@]2(C(=O)O)CC[C@]3(C)C(=CC[C@@H]4[C@@]5(C)CC(=C\c6ccc([N+](=O)[O-])cc6)/C(=N\NC(=N)N)C(C)(C)[C@@H]5CC[C@]43C)[C@H]12`, the IC50 in data set [3] was over 100 µM.
Turning to `C[C@H]1[C@H](C)CC[C@]2(C(=O)OCc3ccc(F)cc3)CC[C@]3(C)C(=CC[C@@H]4[C@@]5(C)CC/C(=N\NC(=N)N)C(C)(C)[C@@H]5CC[C@]43C)[C@H]12`, the IC50 in data set [3] was determined as 12.9 µM.
Turning to `C[C@H]1[C@H](C)CC[C@]2(C(=O)O)CC[C@]3(C)C(=CC[C@@H]4[C@@]5(C)CC(=C\c6ccccc6Cl)/C(=N\NC(=N)N)C(C)(C)[C@@H]5CC[C@]43C)[C@H]12`, the IC50 in data set [3] is over 100 µM.
Take `C[C@H]1[C@H](C)CC[C@]2(C(=O)OCc3ccc(Cl)cc3)CC[C@]3(C)C(=CC[C@@H]4[C@@]5(C)CC/C(=N\NC(=N)N)C(C)(C)[C@@H]5CC[C@]43C)[C@H]12`: the IC50 in [3] turned out to be 32.1 µM.
For the molecule `C[C@H]1[C@H](C)CC[C@]2(C(=O)OCc3ccc(Cl)cc3Cl)CC[C@]3(C)C(=CC[C@@H]4[C@@]5(C)CC/C(=N\NC(=N)N)C(C)(C)[C@@H]5CC[C@]43C)[C@H]12`, the IC50 in data set [3] is over 100 µM.
For the molecule `C[C@H]1[C@H](C)CC[C@]2(C(=O)O)CC[C@]3(C)C(=CC[C@@H]4[C@@]5(C)CC(=C\c6cccc(Br)c6)/C(=N\NC(=N)N)C(C)(C)[C@@H]5CC[C@]43C)[C@H]12`, the IC50 in data set [3] was over 100 µM.
On the same count and under the same terms, under `Cc1ccc(/C=C2\C[C@]3(C)[C@H]4CC=C5[C@@H]6[C@@H](C)[C@H](C)CC[C@]6(C(=O)O)CC[C@@]5(C)[C@]4(C)CC[C@H]3C(C)(C)\C2=N\NC(=N)N)cc1` stands over 100 µM.
